Assay outcomes (PubChem)
Only some compounds are listed: those with a hit (about 2% of all), similar ones and a draw of the others.
CaV13 ICDI inh: Primary screen for inhibitors of IQ motif and Ca2+-dependent inactivation inhibitor domain binding in CACNA1D, Förster resonance energy transfer in living cells, …. HEK cells, CFP/YFP FRET ICDI-IQ, plate reader, 10 min; percent FRET-ratio fall versus neutral wells. inhibition, % at 12.3 µM. 0.098% of 340,000 active. AID 743397;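 active = mean replicate inhibition of at least 30% and at least 1% of replicates passing that level; inconclusive = only one of the two criteria is met; inactive = neither criterion is met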
DENV2 CPE: inhibitors of DENV2 cytopathic effect. DENV2-infected cells, cytopathic effect rescue, plate reader. CPE inhibition, % at 9.99 µM. 1.7% of 350,000 active; in the data active = CPE inhibition above about 20%, passing the limit was not always enough; inconclusive = no clear call, values can overlap the other calls; tested in BHK-21 cells
FN deposit inh: fibronectin deposition inhibition | AID 743247 | inhibition, % at 12.6 µM | AH1F fibroblasts, Alexa488-fibronectin deposition fluorescence, overnight | 0.086% of 350,000 active;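 active = mean inhibition across replicates of 30% or more, regardless of how many single replicates reach that level; inconclusive = mean under 30% yet at least half of replicates reach 30%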
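material = AH1F fibroblast monolayer depositing Alexa488-labelled fibronectin into matrix | amount = 10000 AH1F cells/well | buffer or medium = DMEM plus 2% serum, read in PBS | incubation = 1 h cell adhesion before compound, then overnight fibronectin incubation | detection = fluorescence at 485 nm excitation, 525 nm emission | evaluation = percent inhibition as loss of matrix-bound fibronectin fluorescence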
Xi reactivation: X-chromosome reactivation activator | AID 743238 | activation, % at 7.58 µM | XiGFP mouse fibroblasts, % GFP-positive cells imaging, 3 d; cells co-treated with 5-aza-dC sensitizer; scaled so ellipticine positive control = 100% | 0.055% of 360,000 active;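 active = mean normalized replicate activation at least 10% and every replicate at or above 10%; inconclusive = only one of the two criteria met; inactive = mean below 10% and not all replicates reach 10%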
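Assay system: SV40-immortalized XiGFP fibroblast cells, line 68-5-11; buffer or medium: DMEM plus 5-aza-dC sensitizer; compound: one concentration, pinned; timing: compounds 3 days, fix/stain 15 min at room temperature; benchmarks: positive control ellipticine, 6 µM final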
CASP6 VEID inh: blocks human caspase-6 cleavage activity; P55212; purified caspase-6, Z-VEID-R110 cleavage fluorescence; inhibition, % at 12.5 µM; 0.53% of 350,000 active; AID 686996;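 active = mean inhibition across replicates at least about 35%, with every replicate also reaching that limit, limit read from the data; inconclusive = only one of the two criteria met; inactive = neither criterion met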
Target sequence (P55212 24-179 limits assumed): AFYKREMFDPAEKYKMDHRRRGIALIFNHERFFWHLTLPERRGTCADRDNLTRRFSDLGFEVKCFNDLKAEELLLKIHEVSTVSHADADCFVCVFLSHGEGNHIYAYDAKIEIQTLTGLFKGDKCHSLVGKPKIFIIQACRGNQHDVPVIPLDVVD
Target sequence (P55212 194-293 limits assumed): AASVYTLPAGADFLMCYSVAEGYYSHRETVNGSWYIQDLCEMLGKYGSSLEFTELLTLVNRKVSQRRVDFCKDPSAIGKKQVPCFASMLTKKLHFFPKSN
Each line names hits and unclear results; the compound was inactive in the other large screens; ! = a repeat was not active.

C[C@@H]1CN([C@@H](C)CO)C(=O)c2cccc(NS(=O)(=O)c3cn(C)cn3)c2O[C@@H]1CN(C)Cc1ccc(C(F)(F)F)cc1	DENV2 CPE 22 (no result: CaV13 ICDI inh, FN deposit inh)
N#C[C@H]1[C@H](c2ccc(C#CC3CCCCC3)cc2)[C@@H](CO)N1C(=O)Cc1ccccn1	DENV2 CPE 86.8 (no result: CaV13 ICDI inh)
COc1ccc(-c2ccccc2)cc1NC(=O)[C@@H]1O[C@H](CO)[C@H](O)[C@H](O)[C@H]1O	DENV2 CPE 32
O=C(C1CC1)N1[C@@H](CO)[C@@H]2c3ccccc3NC[C@@H]21	DENV2 CPE 95 (no result: CaV13 ICDI inh)
C[C@H](CO)N1C[C@H](C)[C@@H](CN(C)Cc2ccc(C(F)(F)F)cc2)Oc2ccc(NC(=O)CCCCCC(=O)Nc3ccccc3N)cc2CC1=O	none (no result: CaV13 ICDI inh)
C[C@H]1CN([C@@H](C)CO)C(=O)c2cccc(NC(=O)C3CC3)c2O[C@H]1CN(C)CC1CCCCC1	none
CCCC(=O)Nc1ccc2c(c1)OC[C@H](C)N(CCC(F)(F)F)C[C@H](C)[C@@H](OC)CN(C)C2=O	DENV2 CPE 31 (no result: CaV13 ICDI inh)
Cc1noc(C)c1NC(=O)N(C)C[C@H]1Oc2c(cccc2N(C)C)C(=O)N([C@@H](C)CO)C[C@@H]1C	DENV2 CPE 25 (no result: CaV13 ICDI inh)
CCNC(=O)C[C@@H]1CC[C@@H]2[C@H](COc3ccc(NC(=O)Nc4ccc(Cl)cc4)cc3C(=O)N2C)O1	none (no result: CaV13 ICDI inh)
O=C(c1ccc2c(c1)OCO2)N1CC(=O)N2[C@H](CO)[C@@H](c3ccc(C#CCC4CCCC4)cc3)[C@H]2C1	none (no result: CaV13 ICDI inh, FN deposit inh)
COCCOC(=O)N1C(=O)[C@@]2(c3cc(C#Cc4ccc(OC)cc4)ccc31)[C@H](c1ccccc1OCCO)N1[C@H](c3ccccc3)[C@H](c3ccccc3)OC(=O)[C@H]1[C@@H]2C(=O)NC[C@H](O)c1ccccc1	none (no result: CaV13 ICDI inh, FN deposit inh, Xi reactivation)
COc1cc(C(CCN2CCCCC2)c2c(OC)cc(OC)c3c(-c4ccccc4)cc(=O)oc23)cc(OC)c1OC (stereo not drawn)	FN deposit inh 30
COc1cccc(NC(=O)N[C@@H]2CC[C@@H](CC(=O)N3CCOCC3)O[C@@H]2CO)c1	DENV2 CPE 64 (no result: CaV13 ICDI inh, FN deposit inh)
CCN(C[C@H]1N[C@@](CC)(C(=O)OC)[C@H]2C(=O)N(C)C(=O)[C@@H]12)S(=O)(=O)c1ccc(C(F)(F)F)cc1	DENV2 CPE 52
COc1cccc(NC(=O)N[C@@H]2C=C[C@H](CC(=O)Nc3ccc(-c4ccccc4)cc3)O[C@@H]2CO)c1	none (no result: CaV13 ICDI inh)
COC(=O)C1=C(C)N(Cc2ccc(Cl)cc2)C(=S)NC1c1ccc(F)cc1 (stereo not drawn)	none
CCC(=O)N1[C@H](C(=O)Nc2ccccc2)[C@@H](CO)[C@@H]2Cn3c(ccc(C4=CCCC4)c3=O)[C@@H]21	none (no result: CaV13 ICDI inh, FN deposit inh)
Cc1ccc(NC(=O)N2CCN(C(=O)c3ccco3)CC2)cc1Cl	DENV2 CPE 38.5
COc1cccc(NC(=O)N2CCc3nc(Nc4cc(Cl)cc(Cl)c4)ncc3C2)c1	none
C[C@H]1CN([C@@H](C)CO)C(=O)c2cc(NC(=O)Nc3cccc4ccccc34)ccc2O[C@@H]1CN(C)C(=O)Nc1ccc2c(c1)OCO2	DENV2 CPE 23 (no result: CaV13 ICDI inh, FN deposit inh)
COCCCN1C(=O)[C@@]2(Cc3ccccc31)c1ccccc1C(=O)N(Cc1ccccc1)[C@H]2c1ccc(CO)cc1	DENV2 CPE 23 (no result: CaV13 ICDI inh, FN deposit inh, Xi reactivation)
OC[C@H]1[C@H]2c3ccccc3NC[C@H]2N1Cc1ccccc1Cl	none (no result: CaV13 ICDI inh)
C[C@H](CO)N1C[C@H](C)[C@H](CN(C)CC2CCCCC2)Oc2c(NC(=O)C3CC3)cccc2C1=O	DENV2 CPE 36 (no result: CaV13 ICDI inh, FN deposit inh)
COc1ccc(NC(=O)N(C)C[C@@H]2Oc3ccc(N(C)C)cc3C(=O)N([C@@H](C)CO)C[C@@H]2C)cc1	none (no result: CaV13 ICDI inh)
C[C@H]1CN([C@@H](C)CO)C(=O)c2cccc(NC(=O)C3CCCCC3)c2O[C@@H]1CN(C)C(=O)NC1CCCCC1	none (no result: CaV13 ICDI inh, FN deposit inh)
Cc1ccc(S(=O)(=O)N[C@H]2CC[C@H](CCNC(=O)CN3CCOCC3)O[C@@H]2CO)cc1	none (no result: CaV13 ICDI inh, FN deposit inh)
CS(=O)(=O)N1CCc2cc(C(=O)N3CCN(c4ccc(F)cc4)CC3)ccc21	none
C[C@@H]1CCCCO[C@H](CN(C)C(=O)Nc2cccc3ccccc23)[C@@H](C)CN([C@H](C)CO)C(=O)c2cc(NC(=O)Nc3ccc(F)cc3)ccc2O1	none (no result: CaV13 ICDI inh)
C[C@@H]1CN([C@@H](C)CO)C(=O)Cc2cc(NC(=O)CCCCCC(=O)Nc3ccccc3N)ccc2O[C@@H]1CN(C)Cc1ccc(C(F)(F)F)cc1	DENV2 CPE 95.7 (no result: CaV13 ICDI inh)
Cc1cnc(C=NNC(N)=S)c2cccc(N)c12	CASP6 VEID inh 66
O=C(C[C@H]1CC[C@@H]2[C@H](COC[C@H](O)CN2CC2CCCCC2)O1)NCC1CC1	DENV2 CPE 29.5 (no result: CaV13 ICDI inh)
C[C@@H]1CCCCO[C@@H](CN(C)C(=O)Nc2ccc(C(F)(F)F)cc2)[C@H](C)CN([C@@H](C)CO)C(=O)c2cc(NS(=O)(=O)c3ccc(F)cc3)ccc2O1	DENV2 CPE 60.8 (no result: CaV13 ICDI inh)
CN(C)C(=O)C[C@@H]1CC[C@@H]2[C@@H](COc3ccc(NC(=O)Nc4cccc(Cl)c4)cc3C(=O)N2C)O1	none (no result: CaV13 ICDI inh)
CO[C@H]1CN(C)C(=O)c2cc(NC(=O)CC(F)(F)F)ccc2OC[C@H](C)N(CC2CC2)C[C@H]1C	DENV2 CPE 54 (no result: CaV13 ICDI inh, CASP6 VEID inh)
CC(=O)OCCNc1cc(Sc2nc3ccccc3[nH]2)c2nonc2c1[N+](=O)[O-]	Xi reactivation 17 (no result: DENV2 CPE, CASP6 VEID inh)
Cc1ccc(C(=O)Cn2cncn2)cc1	Xi reactivation 16
Cc1noc(C)c1NC(=O)N(C)C[C@@H]1OCCCC[C@H](C)Oc2ccc(NC(=O)c3ccccc3)cc2C(=O)N([C@H](C)CO)C[C@H]1C	none (no result: CaV13 ICDI inh)
COCC(=O)N1CC2(CN(Cc3ccc(OC)cc3)C2)c2c([nH]c3cc(OC)ccc23)[C@H]1CO	none (no result: CaV13 ICDI inh, FN deposit inh)
COc1ccc(O[C@H]2C=C[C@@H](c3ccccc3)O[C@@H]2CO/N=C(\C)CCN2CCCCc3nc(C)c(C)cc32)cc1	DENV2 CPE 36.2 (no result: FN deposit inh)
COCC(=O)N1CCCCN2[C@H](CO)[C@H](c3ccc(-c4ccc(F)cc4)cc3)[C@@H]2C1	none (no result: CaV13 ICDI inh, FN deposit inh)
O=C(c1ccccc1F)N1CC[C@@H]2[C@H](CO)Nc3ccc(-c4ccc(F)cc4)cc3[C@@H]21	none (no result: CaV13 ICDI inh)
C#CC(C)(C)NC(=O)c1ccc(-c2ccccc2F)cc1	CASP6 VEID inh 43.5
C[C@@H]1CN([C@H](C)CO)C(=O)c2cc(NC(=O)Nc3ccc(F)cc3)ccc2O[C@H]1CN(C)Cc1ccncc1	DENV2 CPE 37 (no result: CaV13 ICDI inh, FN deposit inh)
Cc1cc(C(=O)Nc2cccc3c2O[C@@H](CN(C)C(=O)NC2CCCCC2)[C@H](C)CN([C@H](C)CO)C3=O)n(C)n1	none (no result: CaV13 ICDI inh, FN deposit inh)
COc1ccc(CC(N)c2csc(NC(=O)c3ccc(OC)cc3)n2)cc1 (stereo not drawn)	DENV2 CPE 36.8
Nc1nonc1-c1nc2ccccc2n1CC(=O)Nc1ccccc1	none
Nc1ncnc2c1ncn2[C@@H]1O[C@H](COP(=O)(O)O)[C@@H](O)[C@H]1O	none (no result: CASP6 VEID inh)
C[C@@H]1COC(=O)[C@H](CC(=O)OC(C)(C)C)C/C=C\C[C@H](CC(=O)NCCO)C(=O)N1	none
c1ccc(-c2ccc3[nH]ccc3c2)cc1	DENV2 CPE 87
CCN1CC(=O)N2[C@H](C1)[C@H](c1ccc(Br)cc1)[C@@H]2CO	none (no result: CaV13 ICDI inh)
CN(Cc1ccco1)c1ncnc2ccc(-c3ccccc3Cl)cc12	none
CCOc1cc(C(=O)N(C)CC(=O)Nc2cccc3ccccc23)ccc1OC	DENV2 CPE 41.6
